Laboratory results published in ChEMBL document CHEMBL4270594, “Design, synthesis and pharmacological evaluation of new 3-(1H-benzimidazol-2-yl)quinolin-2(1H)-one derivatives as potential antitumor agents” (Eur J Med Chem, 2018).
Calls of active or inactive are those of the source. The rule behind the calls is not given here.

Key:
HepG2 [1] = assay: Induction of apoptosis in human HepG2 cells transfected with p53 siRNA assessed as necrotic apoptotic cells after 24 hrs by Annexin V-FITC/ propidium iodide staining based flow cytometry (reference value: 15.6 to 15.7%); type: functional
Mus musculus [2] = assay: Toxicity in Kunming mouse assessed as change in body weight at 50 mg/kg/day, ip for 14 consecutive days measured daily during compound dosing; type: organism-based; details: in vivo
Summary of the method: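 Kunming mice dosed intraperitoneally at 50 mg/kg per day for 14 consecutive days, compound dissolved in 5% v/v DMSO/saline; body weight recorded daily as a systemic toxicity parameter against a control group; six mice per group.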

NCI-H460 [3] = assay: Antitumor activity against human NCI-H460 cells xenografted in Balb/c nude mouse assessed as tumor growth inhibition at 25 mg/kg, ip bid for 13 days measured on day 14 post last dose relative to control; type: functional; details: read-out: TGI
Summary of the method: (§1)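 SPF BALB/c nude mice carrying NCI-H460 xenografts were randomly grouped and given 25 or 50 mg/kg. Vehicle (5% DMSO in saline, v/v) and cisplatin 2 mg/kg were the controls, n = 6 per group. Tumour volume was followed to give the relative tumour increment rate (T/C, %). Tumours were harvested and weighed on day 14 to give the weight inhibitory rate.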

NCI-H460 [4] = assay: Cytotoxicity against human NCI-H460 cells after 48 hrs by MTT assay; type: functional, cell-based; details: NCI-H460, 48 h
Summary of the method: (§2)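 MTT cytotoxicity assay run against HepG2 and BEL-7404 liver cancer, SK-OV-3 ovarian, NCI-H460 large-cell lung cancer and HL-7702 normal liver cells. 5-fluorouracil and cisplatin served as positive controls. IC50 is given as mean ± SD of three repeat experiments.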

Mus musculus [5] = assay: Toxicity in Kunming mouse assessed as signs of peritonitis or damage to liver at 50 mg/kg/day, ip for 14 consecutive days by microscopic method; type: organism-based; details: in vivo
Summary of the method: (§3)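 Kunming mice given 50 mg/kg/day ip in 5% v/v DMSO/saline for 14 days; kidney, heart and liver harvested, sectioned for pathology slices and examined microscopically for peritonitis or organ damage versus control mice.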

Mus musculus [6] = assay: Upregulation of cytochrome-c expression in tumor tissues of Balb/c nude mouse xenografted with human NCI-H460 cells at 25 to 50 mg/kg, ip bid for 13 days measured on day 14 by Western blot analysis; type: functional, organism-based
Summary of the method: (§4)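 Tumors from NCI-H460 xenografted BALB/c nude mice (25 or 50 mg/kg, vehicle 5% DMSO in saline) collected at day 14; protein levels in tumor tissue determined by western blot versus vehicle control.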

NCI-H460 [7] = assay: Antitumor activity against human NCI-H460 cells xenografted in Balb/c nude mouse assessed as relative tumor volume increment rate at 25 mg/kg, ip bid for 13 days measured on day 14 post last dose relative to control; type: functional; summary of the method: as §1
SK-OV-3 = assay: Cytotoxicity against human SKOV3 cells after 48 hrs by MTT assay; type: functional, cell-based; details: SK-OV-3, 48 h; summary of the method: as §2
HepG2 [8] = assay: Induction of apoptosis in human HepG2 cells transfected with p53 siRNA assessed as live cells after 24 hrs by Annexin V-FITC/ propidium iodide staining based flow cytometry (reference value: 69.9 to 70.3%); type: functional
HepG2 [9] = assay: Cytotoxicity against human HepG2 cells after 48 hrs by MTT assay; type: functional, cell-based; details: HepG2, 48 h; summary of the method: as §2
Mus musculus [10] = assay: Effect on caspase-3 protein expression in tumor tissues of Balb/c nude mouse xenografted with human NCI-H460 cells at 25 to 50 mg/kg, ip bid for 13 days measured on day 14 by Western blot analysis; type: functional, organism-based
Mus musculus [11] = assay: Toxicity in Kunming mouse assessed as signs of peritonitis or damage to heart at 50 mg/kg/day, ip for 14 consecutive days by microscopic method; type: organism-based; details: in vivo; summary of the method: as §3
BEL-7404 tumor cell line = assay: Cytotoxicity against human Bel7404 cells after 48 hrs by MTT assay; type: functional, cell-based; details: BEL-7404, 48 h; summary of the method: as §2
NCI-H460 [12] = assay: Antitumor activity against human NCI-H460 cells xenografted in Balb/c nude mouse assessed as relative tumor volume increment rate at 50 mg/kg, ip bid for 13 days measured on day 14 post last dose relative to control; type: functional; summary of the method: as §1
L02 = assay: Cytotoxicity against human HL-7702 cells after 48 hrs by MTT assay; type: cell-based; details: L02, 48 h; summary of the method: as §2
HepG2 [13] = assay: Induction of apoptosis in human HepG2 cells assessed as morphological changes at 6 to 10 uM after 12 hrs by […] staining based fluorescence microscopic method; type: functional, cell-based
Summary of the method: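 HepG2 cells treated for 12 h, stained with Hoechst 33258 and viewed by fluorescence microscopy for nuclear blue fluorescence and apoptotic morphology, compared with untreated cells.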

Mus musculus [14] = assay: Upregulation of caspase-9 protein expression in tumor tissues of Balb/c nude mouse xenografted with human NCI-H460 cells at 25 to 50 mg/kg, ip bid for 13 days measured on day 14 by Western blot analysis; type: functional, organism-based; summary of the method: as §4
HepG2 [15] = assay: Induction of apoptosis in human HepG2 cells transfected with p53 siRNA assessed as early apoptotic cells after 24 hrs by Annexin V-FITC/ propidium iodide staining based flow cytometry (reference value: 5.99 to 6.01%); type: functional
HepG2 [16] = assay: Cell cycle arrest in human HepG2 cells transfected with p53 siRNA assessed as accumulation at S-phase after 48 hrs by propidium iodide staining based flow cytometry (reference value: 20.37 to 22.8%); type: functional
Mus musculus [17] = assay: Downregulation of Bcl2 protein expression in tumor tissues of Balb/c nude mouse xenografted with human NCI-H460 cells at 25 to 50 mg/kg, ip bid for 13 days measured on day 14 by Western blot analysis; type: functional, organism-based
Mus musculus [18] = assay: Toxicity in Kunming mouse assessed as signs of peritonitis or damage to kidney at 50 mg/kg/day, ip for 14 consecutive days by microscopic method; type: organism-based; details: in vivo; summary of the method: as §3
HepG2 [19] = assay: Induction of apoptosis in human HepG2 cells transfected with p53 siRNA assessed as late apoptotic cells after 24 hrs by Annexin V-FITC/ propidium iodide staining based flow cytometry (reference value: 7.99 to 8.6%); type: functional
HepG2 [20] = assay: Cell cycle arrest in human HepG2 cells transfected with p53 siRNA assessed as accumulation at G1-phase after 48 hrs by propidium iodide staining based flow cytometry (reference value: 55.48 to 56.24%); type: functional
NCI-H460 [21] = assay: Antitumor activity against human NCI-H460 cells xenografted in Balb/c nude mouse assessed as induction of necrosis at 25 to 50 mg/kg, ip bid for 13 days measured on day 14 post last dose by hematoxylin and eosin staining based microscopic method; type: functional, organism-based
NCI-H460 [22] = assay: Antitumor activity against human NCI-H460 cells xenografted in Balb/c nude mouse assessed as tumor growth inhibition at 50 mg/kg, ip bid for 13 days measured on day 14 post last dose relative to control; type: functional; details: read-out: TGI; summary of the method: as §1
Mus musculus [23] = assay: Toxicity in Balb/c nude mouse xenografted with human NCI-H460 cells assessed as change in body weight at 25 to 50 mg/kg, ip bid for 13 days; type: organism-based; details: in vivo, 312 h
Summary of the method: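 SPF BALB/c nude mice bearing NCI-H460 xenografts, randomized and given 25 or 50 mg/kg in 5% DMSO/saline vehicle, with cisplatin 2 mg/kg as positive control; body weight tracked over the 13-day treatment; n = 6.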

HepG2 [24] = assay: Cell cycle arrest in human HepG2 cells transfected with p53 siRNA assessed as accumulation at G2-phase after 48 hrs by propidium iodide staining based flow cytometry (reference value: 21.72 to 23.39%); type: functional

Row | Structure (SMILES) | Activity (HepG2 [1]) | Activity (Mus musculus [2]) | inhibition in vivo at 25 mg/kg (NCI-H460 [3]) | IC50 (NCI-H460 [4]) | Activity (Mus musculus [5]) | Activity (Mus musculus [6]) | T/C (NCI-H460 [7]) | IC50 (SK-OV-3) | Activity (HepG2 [8]) | IC50 (HepG2 [9]) | Activity (Mus musculus [10]) | Activity (Mus musculus [11]) | IC50 (BEL-7404 tumor cell line) | T/C (NCI-H460 [12]) | IC50 (L02) | Activity (Mus musculus [14]) | Activity (HepG2 [15]) | Activity (HepG2 [16]) | Activity (Mus musculus [17]) | Activity (Mus musculus [18]) | also measured
1 | O=c1[nH]c2ccccc2cc1-c1nc2cc(Cl)ccc2[nH]1 | 6.08% | Non-Toxic | 51.9% | 14.7 µM | Non-Toxic | Active | 40.6% | 10.5 µM | 74.8% | 8.45 µM | inactive | Non-Toxic | 16.5 µM | 30.7% | > 100 µM | Active | 11.5% | 20.84% | Active | Non-Toxic | Activity (HepG2 [13]): Active; Activity (HepG2 [19]): 7.62%; Activity (HepG2 [20]): 46.86%; Activity (NCI-H460 [21]): Active; inhibition in vivo at 50 mg/kg (NCI-H460 [22]): 66.9%; Activity (Mus musculus [23]): Non-Toxic; Activity (HepG2 [24]): 32.3%
2 | O=c1[nH]c2cc3c(cc2cc1-c1nc2cc(Cl)ccc2[nH]1)OCO3 | 6.29% | Non-Toxic | 46.2% | 30.4 µM | Non-Toxic | Active | 48.8% | 24.7 µM | 74.6% | 10.6 µM | inactive | Non-Toxic | 9.06 µM | 38.1% | > 100 µM | Active | 11.2% | 6.86% | Active | Non-Toxic | Activity (HepG2 [19]): 7.96%; Activity (HepG2 [20]): 74.18%; Activity (NCI-H460 [21]): Active; inhibition in vivo at 50 mg/kg (NCI-H460 [22]): 55.1%; Activity (Mus musculus [23]): Non-Toxic; Activity (HepG2 [24]): 18.96%
